Experimental data: ChEMBL document CHEMBL4118104, “Design, Synthesis, and Evaluation of Orally Bioavailable Quinoline-Indole Derivatives as Innovative Multitarget-Directed Ligands: Promotion of Cell Proliferation in the Adult Murine Hippocampus for the Treatment of Alzheimer's Disease” (J Med Chem, 2018)

What was measured:
Assay type in all cases: ADME, organism-based
[1] = Drug uptake in Sprague-Dawley rat brain at 30 mg/kg, po after 1 hr by LC-MS/MS analysis; settings: read-out: Drug uptake
How it was run: (§1)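 SD rats, single oral gavage 30 mg/kg, n = 3; plasma and brain drug levels taken 1 h after dosing, measured by LC-MS/MS.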

[2] = AUC (0 to infinity) in Sprague-Dawley rat at 30 mg/kg, po by LC-MS/MS analysis; set-up: dose 30 mg/kg, time infinity, route oral; settings: in vivo
[3] = AUC (0 to t) in Sprague-Dawley rat at 5 mg/kg, iv administered as single dose by LC-MS/MS analysis; settings: in vivo
How it was run: (§2)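 SD rats given 5 mg/kg intravenously, n = 3; pharmacokinetic parameters derived from plasma concentrations.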

[4] = Initial plasma concentration in Sprague-Dawley rat at 5 mg/kg, iv administered as single dose by LC-MS/MS analysis
[5] = Cmax in Sprague-Dawley rat at 30 mg/kg, po by LC-MS/MS analysis; set-up: dose 30 mg/kg, route oral; settings: in vivo; how it was run: as §1
[6] = Volume of distribution at steady state in Sprague-Dawley rat at 5 mg/kg, iv administered as single dose by LC-MS/MS analysis; settings: in vivo, read-out: Vdss
[7] = MRT (0 to infinity) in Sprague-Dawley rat at 5 mg/kg, iv administered as single dose by LC-MS/MS analysis; settings: in vivo
[8] = Apparent volume of distribution in Sprague-Dawley rat at 5 mg/kg, iv administered as single dose by LC-MS/MS analysis; settings: in vivo, read-out: Vz; how it was run: as §2
[9] = Tmax in Sprague-Dawley rat at 30 mg/kg, po by LC-MS/MS analysis; settings: in vivo
How it was run: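 SD rats given a single oral gavage dose of 30 mg/kg, n = 3; plasma levels by LC-MS/MS; bioavailability computed against the 5 mg/kg intravenous arm.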

## Cl.Oc1ccc2[nH]c(-c3ccc4c(Cl)cc(Cl)c(O)c4n3)cc2c1
[1]
  concentration at 1 h: 579 ng/g
[2]
  AUC(0-inf): 1790 ng·h/mL
[3]
  AUC(0-t): 2110 ng·h/mL
[4]
  C0: 4930 ng/mL
[5]
  Cmax: 1000 ng/mL
[6]
  Vd: 0.954 L/kg
[7]
  MRT inf: 24.6 min
[8]
  Vd: 2.49 L/kg
[9]
  Tmax: 30 min
